Screening data from PubChem.
Sampled rows, rich in hits. Any-hit rate of the full collection: about 2.9%.
CRFR2-BP antag = antagonists of CRF-BP/CRF-R2 complex, primary screen, cell-based, HEK293, calcium dye fluorescence, uHTS. CRF-induced calcium fluorescence. inhibition, % at 11.8 µM. 350,000 tested, 0.59% active;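 active = inhibition of the ligand-induced calcium signal above about 50% at the single tested concentration, limit read from the data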
KLK7 zymogen act = proKLK7 zymogen activators, primary screen, biochemical, fluorescence intensity; activation, % at 7 µM; purified proKLK7, EDANS-DABCYL substrate fluorescence; 100% is mature enzyme control, 0% vehicle; 370,000 tested, 0.9% active; Kallikrein-7 (Homo sapiens), P49862; AID 652039, 2013;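 active = activation above the mean of all tested compounds plus 3 SD, computed per campaign excluding outliers beyond control limits, cut at about 13% in these data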
DDE Tn7 FP inh = inhibitors of Tn7 peptide binding to fibrin DD(E), primary screen, biochemical, fluorescence polarization, human fibrin, Tn7 probe. Fibrinogen beta chain (Homo sapiens), P02675. inhibition, % at 8.3 µM. 370,000 tested, 0.13% active. FP displacement of FITC-Tn7 peptide from fibrin DD(E); 0% = median of compound wells per plate;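 active = inhibition above the mean of compounds falling within the control limits plus 3 SD of them, cut at about 14% in these data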;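 note: 0% = plate median of compound wells and 100% = 10 µM Aha-Tn7 peptide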
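Assay system: Human fibrin DD(E) protein | Medium: Tris buffer with calcium and detergent, pH 7.8 | Reagent: 0.1 µM fluorescent Tn7 | Compound dosing: Single point at 8.3 µM | Times: 10 min preincubation, 3 h with tracer, room temperature | Detection: Fluorescence polarization of the labelled Tn7 tracer | Controls: Aha-Tn7 high control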
NRP1-CendR mod = modulators of CendR peptide binding to NRP-1, primary screen, biochemical, fluorescence polarization, uHTS | inhibition, % at 25 µM | 360,000 tested, 0.85% active | AID 602438, 2012 | FAM-RPARPAR peptide binding to NRP-1 | Neuropilin-1 (Homo sapiens), O14786;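 active = inhibition or corrected inhibition above about 18%, plus a signal ratio from 0.5 to 1.5, limit read from the data, passing the limit was not always enough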
Target sequence (O14786 whole entry, looked up): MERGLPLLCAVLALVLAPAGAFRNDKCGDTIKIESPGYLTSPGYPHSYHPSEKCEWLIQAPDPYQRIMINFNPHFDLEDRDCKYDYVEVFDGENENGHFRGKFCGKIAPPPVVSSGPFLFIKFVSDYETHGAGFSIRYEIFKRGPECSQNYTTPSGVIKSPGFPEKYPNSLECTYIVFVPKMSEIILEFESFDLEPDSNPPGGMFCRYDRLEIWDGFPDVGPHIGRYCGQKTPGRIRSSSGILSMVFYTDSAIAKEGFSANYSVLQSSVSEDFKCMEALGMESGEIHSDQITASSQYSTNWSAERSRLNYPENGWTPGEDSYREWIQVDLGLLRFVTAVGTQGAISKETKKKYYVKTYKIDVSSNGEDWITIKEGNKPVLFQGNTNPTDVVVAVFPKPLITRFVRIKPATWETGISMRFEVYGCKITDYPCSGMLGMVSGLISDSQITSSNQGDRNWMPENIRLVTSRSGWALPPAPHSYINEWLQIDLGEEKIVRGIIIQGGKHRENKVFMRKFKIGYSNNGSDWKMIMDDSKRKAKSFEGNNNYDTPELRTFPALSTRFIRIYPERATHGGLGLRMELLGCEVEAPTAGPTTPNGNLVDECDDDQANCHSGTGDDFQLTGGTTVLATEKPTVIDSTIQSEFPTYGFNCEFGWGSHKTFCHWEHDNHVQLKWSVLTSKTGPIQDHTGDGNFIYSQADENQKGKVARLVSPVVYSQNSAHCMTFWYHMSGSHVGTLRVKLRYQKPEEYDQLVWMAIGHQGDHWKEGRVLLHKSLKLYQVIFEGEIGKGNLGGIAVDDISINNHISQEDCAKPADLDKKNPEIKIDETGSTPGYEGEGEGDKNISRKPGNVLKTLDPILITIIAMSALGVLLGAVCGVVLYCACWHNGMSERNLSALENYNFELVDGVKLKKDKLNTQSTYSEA
CRFBP-R2 agonist = agonists of CRF-BP/CRF-R2 complex, primary screen, cell-based, HEK293, calcium dye fluorescence, uHTS; CRF-binding protein / CRF receptor 2 complex (human); calcium dye fluorescence (FLIPR); percent of saturating CRF peptide response; activation, % at 13.2 µM; 350,000 tested, 0.46% active; AID 588473, 2011;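 active = activation of at least 50%, plus an integration ratio under a set limit after plate pattern correction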;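 note: plate controls were neutral control wells without compound for no effect and CRF at EC100 for full effect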
DDE Tn6 FP inh = inhibitors of Tn6 peptide binding to fibrin DD(E), primary screen, biochemical, fluorescence polarization, human fibrin, Tn6 probe. 370,000 tested, 0.21% active. inhibition, % at 8.3 µM. Fibrin DD(E) TRITC-Tn6 fluorescence polarization displacement. Fibrinogen beta chain (Homo sapiens), P02675;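 active = inhibition above a per-campaign cutoff: mean of compounds within control limits plus 3 SD, cut at about 15% in these data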;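 note: 0% = median of all compound wells on the plate and 100% = blocking peptide control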
Numbers without * were called inactive.

For COc1cccc2sc(Nc3nnc(-c4ccccc4Cl)o3)nc12 the results were CRFR2-BP antag 42, KLK7 zymogen act 1, DDE Tn7 FP inh 1, NRP1-CendR mod -2, CRFBP-R2 agonist 77* and DDE Tn6 FP inh -8.
`Cc1ccc(NC(=O)c2nc[nH]c2C(=O)N[C@@H](C)c2ccccc2)cc1` gave CRFR2-BP antag -6, KLK7 zymogen act 1, DDE Tn7 FP inh 2, NRP1-CendR mod 32*, CRFBP-R2 agonist 0 and DDE Tn6 FP inh -7.
`CC(C)C(=O)Nc1nc2cc3c(cc2s1)OCCO3` gave CRFR2-BP antag -4, KLK7 zymogen act 0, DDE Tn7 FP inh -4, NRP1-CendR mod 4, CRFBP-R2 agonist 0 and DDE Tn6 FP inh 4.
O=C(C1CCN(S(=O)(=O)c2ccc(Cl)s2)CC1)N1CCN(c2ccccc2)CC1 was read as CRFR2-BP antag -37, KLK7 zymogen act 0, DDE Tn7 FP inh -2, NRP1-CendR mod 28*, CRFBP-R2 agonist 17 and DDE Tn6 FP inh -4.
CC(C)(C)c1ccc(OCC(=O)NCc2ccco2)cc1 was read as CRFR2-BP antag -7, KLK7 zymogen act 0, DDE Tn7 FP inh 7, NRP1-CendR mod 1, CRFBP-R2 agonist -3 and DDE Tn6 FP inh -6.
COc1ccc(C)cc1N(CC(=O)N1CCc2ccccc2C1)S(C)(=O)=O was read as CRFR2-BP antag 18, KLK7 zymogen act 0, DDE Tn7 FP inh -4, NRP1-CendR mod 26*, CRFBP-R2 agonist 1 and DDE Tn6 FP inh 6.
Screening COC(=O)CSc1nnc(-c2ccc(NS(=O)(=O)c3ccc(C(C)(C)C)cc3)cc2)o1 returned KLK7 zymogen act 0, DDE Tn7 FP inh 2 and DDE Tn6 FP inh 1.
Screening CC(=O)Cc1nsc(NC(=O)c2cn(-c3ccccc3)nc2-c2ccc(Br)cc2)n1 returned CRFR2-BP antag -10, KLK7 zymogen act 0, DDE Tn7 FP inh -10, NRP1-CendR mod 32*, CRFBP-R2 agonist 0 and DDE Tn6 FP inh -5.
Cc1c[nH]c2cccc(-c3ccc4c(c3)OCO4)c12 was read as KLK7 zymogen act 1, DDE Tn7 FP inh -2 and DDE Tn6 FP inh -2.
`Cc1ccc(C(=O)NNC(=S)NC(=O)c2ccc(Cl)cc2)cc1` gave CRFR2-BP antag -123, KLK7 zymogen act 0, DDE Tn7 FP inh 3, NRP1-CendR mod -5, CRFBP-R2 agonist 216* and DDE Tn6 FP inh -4.
For NC(=O)c1ccc(C2SCC(=O)N2Cc2ccccc2)cc1 (stereo not drawn) the results were CRFR2-BP antag 78*, KLK7 zymogen act -1, DDE Tn7 FP inh 1, NRP1-CendR mod -4, CRFBP-R2 agonist -2 and DDE Tn6 FP inh 11.
For COc1ccc(-n2nnnc2SCC(=O)N(C)C2CCS(=O)(=O)C2)cc1 (stereo not drawn) the results were CRFR2-BP antag 3, KLK7 zymogen act 0, DDE Tn7 FP inh -9, NRP1-CendR mod 26*, CRFBP-R2 agonist -3 and DDE Tn6 FP inh -5.
COc1ccc(N2C(=NC(=O)C(C)Oc3ccccc3)SC3CS(=O)(=O)CC32)cc1 (stereo not drawn) was read as CRFR2-BP antag 18, KLK7 zymogen act 0, DDE Tn7 FP inh 9, NRP1-CendR mod 28*, CRFBP-R2 agonist -1 and DDE Tn6 FP inh 6.
For COC(=O)C1CN(C2CCCC2)CCS(=O)(=O)N1Cc1cn(Cc2ccc(F)cc2)nn1 (stereo not drawn) the results were KLK7 zymogen act 0, DDE Tn7 FP inh -7 and DDE Tn6 FP inh 6.
C=C(C)C(=O)Oc1ccc(N2C(=O)[C@@H]3C4C=CC(C4)[C@@H]3C2=O)cc1 was read as CRFR2-BP antag 61*, KLK7 zymogen act 0, DDE Tn7 FP inh -4, NRP1-CendR mod 5, CRFBP-R2 agonist -1 and DDE Tn6 FP inh -1.
O=C(C=Cc1ccc(O)c(O)c1)NCC(=O)NC(Cc1ccccc1)C(=O)O (stereo not drawn) was read as KLK7 zymogen act -9, DDE Tn7 FP inh 0 and DDE Tn6 FP inh 5.
`CC(C)(C)OC(=O)C[C@H]1C/C=C\C[C@@H](CC(=O)NCCO)C(=O)NC[C@@H](c2ccccc2)OC1=O` gave CRFR2-BP antag -9, KLK7 zymogen act 1, DDE Tn7 FP inh 2, NRP1-CendR mod 20*, CRFBP-R2 agonist 1 and DDE Tn6 FP inh 8.
COc1ccccc1/C=C/CN1CCSCC1 was read as CRFR2-BP antag -11, KLK7 zymogen act 1, DDE Tn7 FP inh 4, NRP1-CendR mod 30*, CRFBP-R2 agonist -1 and DDE Tn6 FP inh 5.
Screening CCCCOc1ccc(S(=O)(=O)N2CCCCCC2)cc1 returned CRFR2-BP antag 0, KLK7 zymogen act 0, DDE Tn7 FP inh -1, NRP1-CendR mod 9, CRFBP-R2 agonist 1 and DDE Tn6 FP inh -3.
Screening CCCC[C@H]1C2CC(OC(=O)Nc3cccc(Cl)c3)C(C2)[C@H]2CCCCN21 (stereo partly drawn) returned KLK7 zymogen act 1, DDE Tn7 FP inh 4 and DDE Tn6 FP inh -4.
Screening CCCCCCCCNC(=O)C1CSCCS(=O)(=O)N1Cc1ccc(OC)cc1 (stereo not drawn) returned KLK7 zymogen act 0, DDE Tn7 FP inh 3 and DDE Tn6 FP inh -9.
`CC1CCCCC1N(C(=O)c1cc(C2CC2)on1)C1CCCCC1` (stereo not drawn) gave KLK7 zymogen act 0, DDE Tn7 FP inh 4 and DDE Tn6 FP inh 1.
For O=C(O)CC(C(=O)O)N1C(=O)/C(=C/C=C/c2ccco2)SC1=S (stereo not drawn) the results were CRFR2-BP antag 3, KLK7 zymogen act 1, DDE Tn7 FP inh 9, NRP1-CendR mod -131, CRFBP-R2 agonist -1 and DDE Tn6 FP inh -2.
Screening C[C@H]1CN=C(N(C)C)N1CCC1CCCCC1 returned CRFR2-BP antag 1, KLK7 zymogen act 0, DDE Tn7 FP inh -8, NRP1-CendR mod 30*, CRFBP-R2 agonist -2 and DDE Tn6 FP inh 0.
